Assays:
[1] = molecular target: Apoptosis regulator Bcl-2 (Homo sapiens, UniProt P10415); assay: Displacement of fluorescently-tagged BH3 peptide from Bcl-2 by chemiluminescent nitrogen detection method
In short: (§1)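 Solution-phase competition binding in HTS format. Inhibitors compete with a fluorescently tagged BH3 peptide for Bcl-2 or Bcl-xL. Library compounds were first screened at one fixed concentration. Hits exceeding three standard deviations above assay error were then run in a multi-point dilution series, and Ki values were derived from that series.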

Bcl-2-like protein 1 = Bcl-2-like protein 1 (Homo sapiens, UniProt Q07817); assay: Displacement of fluorescently-tagged BH3 peptide from Bcl-XL by chemiluminescent nitrogen detection method; in short: as §1
Chain of Bcl-2-like protein 1 (Q07817 whole entry): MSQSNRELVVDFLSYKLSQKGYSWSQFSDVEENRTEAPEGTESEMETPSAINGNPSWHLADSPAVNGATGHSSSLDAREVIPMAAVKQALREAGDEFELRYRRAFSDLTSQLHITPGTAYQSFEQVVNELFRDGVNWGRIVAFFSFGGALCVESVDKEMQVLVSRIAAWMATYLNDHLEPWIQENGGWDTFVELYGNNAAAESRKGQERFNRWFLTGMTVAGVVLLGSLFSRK

Chain of Apoptosis regulator Bcl-2 (P10415 whole entry): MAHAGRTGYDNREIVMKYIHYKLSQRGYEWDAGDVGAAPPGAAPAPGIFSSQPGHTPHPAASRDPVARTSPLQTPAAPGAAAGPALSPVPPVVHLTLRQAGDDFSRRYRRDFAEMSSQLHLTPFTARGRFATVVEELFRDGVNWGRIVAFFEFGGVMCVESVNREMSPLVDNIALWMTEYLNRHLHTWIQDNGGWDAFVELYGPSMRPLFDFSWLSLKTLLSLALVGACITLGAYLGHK

SMILES	Ki [1] [µM]	Ki (Bcl-2-like protein 1) [µM]
COCCNC(=O)[C@@H]1[C@@H](CO)[C@@H]2Cn3c(cccc3=O)[C@H]1N2c1nc(-c2ccc(Cl)cc2)c(-c2ccccc2)s1	4.3	> 100
O=C(NCCN1CCCCC1)[C@H]1[C@H](CO)[C@H]2Cn3c(cccc3=O)[C@@H]1N2c1nc(-c2ccc(Cl)cc2)c(-c2ccccc2)s1	1.5	11
O=C(NCCCN1CCCC1)[C@@H]1[C@@H](CO)[C@@H]2Cn3c(cccc3=O)[C@H]1N2c1nc(-c2ccc(Cl)cc2)c(-c2ccccc2)s1	3	5.7
O=C(NCCN1CCCCC1)[C@@H]1[C@@H](CO)[C@@H]2Cn3c(cccc3=O)[C@H]1N2c1nc(-c2ccc(Cl)cc2)c(-c2ccccc2)s1	2.5	6
CN(C)CCNC(=O)[C@@H]1[C@@H](CO)[C@@H]2Cn3c(cccc3=O)[C@H]1N2c1nc(-c2ccc(Cl)cc2)c(-c2ccccc2)s1	2	5.7
COCCNC(=O)[C@H]1[C@H](CO)[C@H]2Cn3c(cccc3=O)[C@@H]1N2c1nc(-c2ccc(Cl)cc2)c(-c2ccccc2)s1	14	> 100
O=C(NCCCN1CCCC1)[C@H]1[C@H](CO)[C@H]2Cn3c(cccc3=O)[C@@H]1N2c1nc(-c2ccc(Cl)cc2)c(-c2ccccc2)s1	1.6	7.8
CN(C)CCNC(=O)[C@H]1[C@H](CO)[C@H]2Cn3c(cccc3=O)[C@@H]1N2c1nc(-c2ccc(Cl)cc2)c(-c2ccccc2)s1	1.3	6.6

The next lines start with the values.

Ki [1] [µM]	Ki (Bcl-2-like protein 1) [µM]	SMILES
5.4	> 100	O=C(NC1Cc2ccccc2C1)[C@H]1[C@H](CO)[C@H]2Cn3c(cccc3=O)[C@H]2N1CC1CCCCC1
6.8	> 100	O=C([C@@H]1[C@@H](CO)[C@@H]2Cn3c(cccc3=O)[C@@H]2N1Cc1ccc(Oc2ccccc2)cc1)N1CCC(c2ccc(F)cc2)CC1
1.2	> 100	O=C([C@@H]1[C@@H](CO)[C@@H]2Cn3c(cccc3=O)[C@@H]2N1Cc1ccc(Cl)c(Cl)c1)N1CCC(Cc2ccccc2)CC1
2.2	> 100	O=C([C@@H]1[C@@H](CO)[C@@H]2Cn3c(cccc3=O)[C@@H]2N1Cc1ccc(Cl)c(Cl)c1)N1CCC(c2ccc(F)cc2)CC1
4.1	> 100	O=C(N[C@H]1CCN(Cc2ccccc2)C1)[C@H]1[C@H](CO)[C@H]2Cn3c(cccc3=O)[C@H]2N1CC1CCCCC1
5.2	> 100	O=C([C@@H]1[C@@H](CO)[C@@H]2Cn3c(cccc3=O)[C@@H]2N1Cc1ccc(Oc2ccccc2)cc1)N1CCC(Cc2ccccc2)CC1
7.8	> 100	O=C(N[C@@H]1CCN(Cc2ccccc2)C1)[C@H]1[C@H](CO)[C@H]2Cn3c(cccc3=O)[C@H]2N1CC1CCCCC1
8.4	> 100	O=C(NCc1ccc(Oc2ccccc2)cc1)[C@H]1[C@H](CO)[C@H]2Cn3c(cccc3=O)[C@H]2N1CC1CCCCC1
